Source: ChEMBL document CHEMBL1649302, “New small-molecule inhibitor class targeting human immunodeficiency virus type 1 virion maturation” (Antimicrob Agents Chemother, 2009)

What was measured:
[1] = test system: Human immunodeficiency virus 1; test: Antiviral activity against wild type HIV1 infected in human HeLa cells assessed as decrease in viral infection after 72 hrs by beta-galactosidase reporter gene assay; assay type: functional, organism-based; settings: Human immunodeficiency virus 1, HeLa
Summary of the method: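 HeLa CD4 LTR/β-Gal cells (1 × 10⁴/well, DMEM + 10% FBS) were pretreated with half-log compound dilutions. They were then infected at MOI 0.03 with single-cycle NL4-3 ΔEnv reporter virus pseudotyped with envelope from HEK 293 cotransfection. EC50 was the concentration halving β-galactosidase activity versus infected untreated cells. Values are mean ± SD or representative of three experiments.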

[2] = test system: Human immunodeficiency virus 1; test: Antiviral activity against HIV1 harboring capsid I201V mutant protein infected in human HeLa cells assessed as decrease in viral infection after 72 hrs by beta-galactosidase reporter gene assay; assay type: functional, organism-based; settings: Human immunodeficiency virus 1, HeLa
[3] = test system: Human immunodeficiency virus 1; test: Antiviral activity against HIV1 harboring spacer peptide A1V mutant protein infected in human HeLa cells assessed as decrease in viral infection after […] by beta-galactosidase reporter gene assay; assay type: functional, organism-based; settings: Human immunodeficiency virus 1, HeLa
Summary of the method: (§1)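 MT-2 cells were infected for 2 h with wild-type NL4-3 or recombinant NL4-3 carrying CA I201V or SP1 A1V. They were then cocultured with HeLa CD4 LTR/beta-Gal indicator cells in serially diluted compound. Beta-gal reporter was read after 4 days. EC50s are means ± SD of 3–6 experiments. Fold change is mutant EC50 divided by wild-type EC50.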

[4] = test system: Human immunodeficiency virus 1; test: Selectivity ratio of EC50 for HIV1 harboring capsid I201V mutant protein infected in human HeLa cells to EC50 for wild type HIV1 infected in human HeLa cells; assay type: functional; summary of the method: as §1
[5] = test system: Human immunodeficiency virus 1; test: Selectivity ratio of EC50 for HIV1 harboring spacer peptide A1V mutant protein infected in human HeLa cells to EC50 for wild type HIV1 infected in human HeLa cells; assay type: functional; summary of the method: as §1
[6] = test system: Human immunodeficiency virus 1; test: Antiviral activity against HIV1 NL4-3 infected in human HeLa cells assessed as decrease in single-cycle viral infection after 72 hrs by beta-galactosidase reporter gene assay; assay type: functional, organism-based; settings: Human immunodeficiency virus 1, NL4-3, HeLa
Summary of the method: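 HeLa CD4 LTR/beta-Gal cells (1 × 10⁴/well, DMEM + 10% FBS) were pre-dosed with half-log compound dilutions. They were infected at MOI 0.03 with single-cycle NL4-3 reporter virus made by cotransfecting HEK 293 cells with pNL4-3deltaEnv and an NL4-3 envelope vector. EC50 is from beta-gal reporter activity relative to infected untreated cells, across three experiments.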

[7] = test system: Human immunodeficiency virus 1; test: Antiviral activity against HIV1 NL4-3 infected in HEK293 cells assessed as decrease in virus production at 2 times EC90 after 72 hrs by beta-galactosidase reporter gene assay; assay type: functional

Compound | EC50 [1] | EC50 [2] | EC50 [3] | Ratio EC50 [4] | Ratio EC50 [5] | EC50 [6] | inhibition (INH) [7]
C=C(C)[C@@H]1CC[C@]2(C(=O)O)CC[C@]3(C)[C@H](CC[C@@H]4[C@@]5(C)CC[C@H](OC(=O)CC(C)(C)C(=O)O)C(C)(C)[C@@H]5CC[C@]43C)[C@@H]12 [BEVIRIMAT] | 0.009 µM | 0.29 µM | > 1 µM | 32 | >111 |  | 
Cc1c(O)cccc1C(=O)N[C@@H](CSc1ccccc1)[C@H](O)CN1C[C@H]2CCCC[C@H]2C[C@H]1C(=O)NC(C)(C)C [NELFINAVIR] | 0.016 µM | 0.013 µM | 0.038 µM | 1 | 2 | > 1 µM | 76%
O=C1Nc2ccc(Cl)cc2[C@@](C#CC2CC2)(C(F)(F)F)O1 [EFAVIRENZ] |  | 0.0006 µM | 0.001 µM |  |  |  | 24%
